The list is not random: actives were taken first. Their share in the collection is about 1.4%.
TNAP inh no acc – human TNAP enzyme inhibitors, primary screen, biochemical, luminescent, no phosphate acceptor, uHTS; inhibition, % at 20 µM; purified TNAP, CDP-star luminescence, 30 min; actives 0.26% (n = 200,000);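 active = tissue-nonspecific alkaline phosphatase inhibition above about 50% at 20 µM in the single-dose screen, limit read from the data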;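 note: 0% = DMSO negative control and 100% = EDTA positive control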
Target sequence (P05186 whole entry, looked up): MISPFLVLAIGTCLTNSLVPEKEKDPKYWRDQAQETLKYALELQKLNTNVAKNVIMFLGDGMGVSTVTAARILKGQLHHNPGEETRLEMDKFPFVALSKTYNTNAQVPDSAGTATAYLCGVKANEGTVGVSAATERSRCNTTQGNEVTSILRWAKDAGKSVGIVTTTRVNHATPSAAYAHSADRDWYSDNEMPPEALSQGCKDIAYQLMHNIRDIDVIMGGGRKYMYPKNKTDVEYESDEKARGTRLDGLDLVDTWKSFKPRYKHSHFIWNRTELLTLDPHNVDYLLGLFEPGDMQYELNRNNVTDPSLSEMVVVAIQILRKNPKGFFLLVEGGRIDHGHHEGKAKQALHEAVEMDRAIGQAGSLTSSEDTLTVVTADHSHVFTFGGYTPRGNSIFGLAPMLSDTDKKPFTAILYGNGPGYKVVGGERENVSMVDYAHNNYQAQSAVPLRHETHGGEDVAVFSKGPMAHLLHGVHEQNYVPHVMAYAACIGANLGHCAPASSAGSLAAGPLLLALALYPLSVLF
CHT inh – inhibitors of human choline transporter CHT; actives 0.86% (n = 310,000); High affinity choline transporter 1 (Homo sapiens), Q9GZV3; B-score at 10 µM; CHT-expressing cells, membrane potential dye, choline response; hits give low values;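 active = B-score over 3 SD under the library average, and starting fluorescence ratio not unusually high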;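 note: choline stimulus applied at its EC90 after an EC20 pre-addition; B-score computed on integrated fluorescence ratio after choline addition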
CHT allo act – CHT positive allosteric modulators, primary screen, cell-based, membrane potential dye, choline EC20; High affinity choline transporter 1 (Homo sapiens), Q9GZV3; CHT-expressing cells; hits give high values; LV-AA mutant CHT in HEK293 cells; B-score at 10 µM; actives 0.49% (n = 310,000);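 active = initial fluorescence not abnormally high and integrated response B-score, plate-corrected, over 3 SD above library mean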
TNAP inh hi DEA – human TNAP enzyme inhibitors, primary screen, biochemical, luminescent, high phosphate acceptor level, uHTS; actives 0.03% (n = 200,000); inhibition, % at 20 µM; purified TNAP, CDP-star luminescence, 1 M DEA;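 active = over 50% inhibition of tissue-nonspecific alkaline phosphatase at 20 µM in the single-dose screen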;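 note: plate controls were DMSO wells for no effect and EDTA-quenched wells as full inhibition for full effect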
TNAP act hiacc – TNAP activators at high phosphate acceptor level, primary screen, biochemical, luminescence, uHTS; purified TNAP, CDP-star luminescence, 1 M DEA, 30 min; hits give high values; 0 = EDTA background, 1 = DMSO-only activity; activation factor at 20 µM; 200,000 tested, under 10 active; AID 1136, 2008;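 active = activation factor at least 2 at 20 µM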
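system = human TNAP | amount = enzyme diluted 1/800 final | reagent = 100 µM CDP-star substrate | signal = luminescent substrate turnover signal | dosing = one dose, 20 µM | benchmarks = EDTA negative control, DMSO positive control | measure = activation factor | timing = 30 min reaction, room temperature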
ABCB6 inh 2 – ABCB6 transporter inhibitors, primary screen, K562-ABCB6 cells, flow cytometry, MLPCN library | ATP-binding cassette sub-family B member 6 (Homo sapiens), Q9NP58 | K562-ABCB6 porphyrin accumulation, 1 h; hits give low values | fluorescence ratio to DMSO, % at 10 µM | actives 0.19% (n = 360,000) | AID 602162, 2011;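 active = fluorescence ratio to DMSO below 75%, the collection mean minus 3 SD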;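 note: signal is porphyrin accumulated inside mitochondria; 100% equals median channel fluorescence of DMSO control wells; lower ratio means ABCB6 inhibition with less porphyrin fluorescence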
CHT block conf – CHT inhibitors, confirmation, cell-based, membrane potential dye, duplicate; shares compounds with CHT inh; CHT-expressing cells, choline membrane potential dye; LV-to-AA substituted CHT, HEK293 cells; CHT activity remaining % of control (hits give low values), % at 10 µM; actives 70% (n = 2,400);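 active = choline transporter activity left, mean of duplicates at 10 µM, below buffer-only control mean minus 3 SD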;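 note: depolarization triggered by choline at its EC90 following an EC20 pre-addition; 0% = hemicholinium-3 full block and 100% = buffer-only control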
HEK293 MPD ctr – membrane potential effects in parental HEK293, counter-screen for CHT inhibitor project, cell-based, membrane potential dye | shares compounds with CHT inh | choline response; active = decrease or increase beyond buffer ±3SD | membrane potential ratio readout (active if shifted either direction beyond buffer ±3SD; no single direction) at 10 µM | actives 4% (n = 2,400) | AID 493222, 2011;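 note: parental cells lack the transporter so any hit is non-specific; ratio is peak minus trough fluorescence over baseline after EC90 choline challenge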
Active calls of the source: *; i = inactive; . = not tested or not shown.

SMILES	TNAP inh no acc	CHT inh	CHT allo act	TNAP inh hi DEA	TNAP act hiacc	ABCB6 inh 2	others
Cc1nc2cc(C(=O)N3c4ccccc4CC3C)ccc2s1 (configuration not stated)	-11	-5.3*	i	-6	1.1	107	CHT block conf=56%*;HEK293 MPD ctr=i
COc1ccc(NC(=O)N(C)C[C@H]2Oc3c(NC(=O)c4nc5ccccc5s4)cccc3C(=O)N([C@@H](C)CO)C[C@H]2C)cc1	.	.	.	.	.	98
O=C(Nc1nc(-c2ccccc2)cs1)c1ccc(=O)[nH]c1	-1	-6*	i	-1	1	93	CHT block conf=70%*;HEK293 MPD ctr=i
CC(=O)c1ccc(NC(=O)/C(=C\c2cccs2)NC(=O)c2ccco2)cc1	-1	i	i	4	1	107
CN(c1ccccc1C(=O)Nc1cccc([N+](=O)[O-])c1)S(C)(=O)=O	-9	i	i	-3	1	100
CCN1C[C@@H]2[C@@H]3C(=O)N(C)C(=O)[C@@H]3[C@](C)(C1=O)N2C(=O)c1ccc(C(F)(F)F)cc1	.	.	.	.	.	102
Cc1cccc(N2CCN(C(=O)Cc3c(C(=O)O)[nH]c4ccc(Cl)cc34)CC2)c1C	-2	-11*	i	-1	1	102	CHT block conf=56%*;HEK293 MPD ctr=i
COc1ccccc1/C=C1\SC(=O)N(CC(=O)NCCCn2ccnc2)C1=O	.	-7.1*	i	.	.	96	CHT block conf=69%*;HEK293 MPD ctr=i
O=C(CCc1ccc(S(=O)(=O)N2CCOCC2)cc1)Nc1ccc(F)cc1[N+](=O)[O-]	.	.	.	.	.	105
COc1ccc(Oc2nc3c(c(=O)n(C)c(=O)n3C)n2Cc2ccccc2)cc1	-10	i	i	-5	1	91
CCCCCCCCN1[C@@H](CC(=O)O)c2ccc(C(F)(F)F)cc2S1(=O)=O	.	-6.1*	i	.	.	92	CHT block conf=65%*;HEK293 MPD ctr=i
CCC1Cc2[nH]c(=S)[nH]c(=O)c2C(c2ccc(F)cc2)O1 (configuration not stated)	.	.	.	.	.	98
Nc1cc(S(=O)(=O)N2CCCCC2)ccc1Oc1ccc(Cl)cc1	-12	-9.4*	i	-8	1.1	93	CHT block conf=i;HEK293 MPD ctr=i
C/C(=N\NC(=O)c1ccc(NS(=O)(=O)c2cccs2)cc1)c1ccc(O)cc1O	.	i	i	.	.	99
COC(=O)Cn1c(CN2CCOCC2)nc2c1c(=O)n(C)c(=O)n2C	.	i	i	.	.	94
CC(/C=C1\SC(=S)N(NS(=O)(=O)c2ccccc2)C1=O)=C\c1ccccc1	.	-5.8*	i	.	.	98	CHT block conf=55%*;HEK293 MPD ctr=i
COc1ccccc1C(c1c(O)nc(SC)[nH]c1=O)c1c(O)nc(SC)[nH]c1=O	.	i	i	.	.	101	CHT block conf=i;HEK293 MPD ctr=i
Cc1c(C(=O)OC(C)C)sc(NC(=O)c2cnccn2)c1C(=O)OC(C)C	.	.	.	.	.	96
COc1ccc(/C=C2/SC(=S)N(NS(=O)(=O)c3ccccc3)C2=O)cc1	.	-4.9*	i	.	.	102	CHT block conf=45%*;HEK293 MPD ctr=i
COc1ccc(/C=C/C(=O)Oc2cc(O)cc(O)c2)cc1	.	-6.6*	i	.	.	101	CHT block conf=i;HEK293 MPD ctr=i
CC(=O)N1CCN(C(=O)c2ccc(OC3CCN(Cc4ccccn4)CC3)cc2)CC1	.	i	i	.	.	101
NC(=O)c1ccc(C2SCC(=O)N2Cc2ccccc2)cc1 (configuration not stated)	-11	-6.3*	i	-7	1.1	94	CHT block conf=i;HEK293 MPD ctr=i
O=C1c2ccccc2C(c2nnnn2-c2ccc3ccccc3c2)N1C1CC1 (configuration not stated)	.	.	.	.	.	95
COc1ccc(C(=O)N2CCCC(O)C2)cc1OC1CCN(C(C)C)CC1 (configuration not stated)	.	-7.1*	i	.	.	96	CHT block conf=62%*;HEK293 MPD ctr=i
COc1ccc2c(c1)CCCN2C(N)=O	-10	i	i	-2	1	104
SMILES	TNAP inh no acc	CHT inh	CHT allo act	TNAP inh hi DEA	TNAP act hiacc	ABCB6 inh 2	others
Cc1ccc(-c2nnc(N3CC(C)OC(C)C3)c3ccccc23)cc1 (configuration not stated)	-12	-7.5*	i	-4	1	94	CHT block conf=59%*;HEK293 MPD ctr=i
CCCCn1c(SCC(=O)Nc2ccccc2C(F)(F)F)nc2ccsc2c1=O	-9	i	i	-4	1	94
CCC(=O)Nc1cc2nn(-c3ccc(OC)cc3)nc2cc1C	-8	-6.6*	i	-2	1	79	CHT block conf=i;HEK293 MPD ctr=i
COc1cc(NC2CCCCC2O)c2nc(-c3ccc(Cl)cc3)ccc2c1 (configuration not stated)	.	-8.4*	i	.	.	102	CHT block conf=49%*;HEK293 MPD ctr=i
NC1=NS(=O)(=O)NC1c1ccc(F)cc1 (configuration not stated)	-2	i	i	4	1	98
Cn1c(=O)c2c(ncn2CC(=O)OCC(=O)c2ccc(Br)cc2)n(C)c1=O	.	.	.	.	.	107
Cc1cc(C)c2nc(N3CCCN(C(=O)c4cnccn4)CC3)c(C#N)cc2c1	-8	-5.2*	i	-3	1	103	CHT block conf=38%*;HEK293 MPD ctr=i
CN1C(=O)C(CC(=O)NCCc2ccccc2)N(NC(=O)c2ccc(Cl)cc2)C1=S (configuration not stated)	.	-12*	i	.	.	94	CHT block conf=i;HEK293 MPD ctr=i
c1cnc2ccc3c(c2c1)COCO3	.	.	.	.	.	95
CC(=O)c1cccc(OCC(=O)Nc2cccc(C(=O)Nc3c(C)n(C)n(-c4ccccc4)c3=O)c2)c1	.	.	.	.	.	94
O=C(Cc1cccc(C(F)(F)F)c1)Nc1ccccc1	-5	i	i	-3	1	91
CCC(C)Nc1nc2c(c(=O)[nH]c(=O)n2C)n1CCOc1ccccc1 (configuration not stated)	.	i	i	.	.	81
Cc1ccc(S(=O)(=O)Nc2nc3ccccc3nc2NCc2ccco2)cc1C	-8	-5*	i	-2	1	115	CHT block conf=i;HEK293 MPD ctr=i
Clc1c(-c2nnc3n2CCCCC3)sc2ccccc12	-11	-5.3*	i	-3	1	103	CHT block conf=36%*;HEK293 MPD ctr=-8.5*
CCCc1cc(C(=O)NNC(=S)NC(C)c2ccccc2)cs1 (configuration not stated)	-58	-6.2*	i	0	1	97	CHT block conf=18%*;HEK293 MPD ctr=i
CCCN1CCc2c(sc(NC(=O)CCS(=O)(=O)c3ccccc3)c2C(=O)OC)C1	.	i	i	.	.	101
